Experimental data from ChEMBL document CHEMBL1649070, “Virtual screening identification of nonfolate compounds, including a CNS drug, as antiparasitic agents inhibiting pteridine reductase” (J Med Chem, 2011).
Converted amounts (≈) assume the structure as drawn. The source made the active and inactive calls. The rule behind the calls is not given here.

Tests used:
[1] = target: Bifunctional dihydrofolate reductase-thymidylate synthase (Leishmania major) (UniProt P07382); assay: Inhibition of Leishmania major DHFR at 25 uM
Sequence of Bifunctional dihydrofolate reductase-thymidylate synthase (Leishmania major) (P07382 whole entry, looked up): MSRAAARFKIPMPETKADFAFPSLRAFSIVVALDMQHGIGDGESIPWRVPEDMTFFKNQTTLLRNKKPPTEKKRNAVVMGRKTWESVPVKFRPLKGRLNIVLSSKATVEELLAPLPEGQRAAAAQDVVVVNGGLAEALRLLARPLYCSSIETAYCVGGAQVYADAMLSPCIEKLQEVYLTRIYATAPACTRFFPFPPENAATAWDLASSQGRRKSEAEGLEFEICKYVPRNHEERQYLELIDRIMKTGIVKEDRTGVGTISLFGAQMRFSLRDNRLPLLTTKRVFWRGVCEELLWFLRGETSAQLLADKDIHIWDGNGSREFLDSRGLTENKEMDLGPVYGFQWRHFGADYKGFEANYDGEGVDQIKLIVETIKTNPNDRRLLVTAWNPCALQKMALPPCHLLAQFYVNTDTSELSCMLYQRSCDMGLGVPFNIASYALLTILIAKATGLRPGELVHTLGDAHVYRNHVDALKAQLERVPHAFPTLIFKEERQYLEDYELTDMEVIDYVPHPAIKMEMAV
Procedure, shortened: (§1)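 NADPH oxidation followed at 340 nm. Compounds in DMSO, screened at a single concentration between 25 μM and 1 mM. Measurements run in triplicate.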

[2] = target: T1, Dihydrofolate reductase (Homo sapiens) (UniProt P00374); assay: Inhibition of human DHFR at 25 uM; procedure, shortened: as §1
T1 sequence (whole entry): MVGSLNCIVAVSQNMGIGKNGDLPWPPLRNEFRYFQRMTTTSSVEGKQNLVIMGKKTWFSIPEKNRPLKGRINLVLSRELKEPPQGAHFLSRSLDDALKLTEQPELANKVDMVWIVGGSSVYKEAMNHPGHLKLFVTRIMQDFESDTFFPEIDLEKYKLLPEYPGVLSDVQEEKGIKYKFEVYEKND

[3] = target: Bifunctional dihydrofolate reductase-thymidylate synthase (Leishmania major) (UniProt P07382); assay: Inhibition of Leishmania major DHFR at 50 uM; procedure, shortened: as §1
Leishmania mexicana [4] = assay: Antileishmanial activity against Leishmania mexicana MHOM/BZ/84/BEL46 assessed as growth at 50 ug/ml by Alamar blue assay; type: functional
Procedure, shortened: (§2)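 Promastigotes grown in SDM-79, pH 7.3, with 15% heat-inactivated FCS at 28 C in 5% CO2, then seeded at 1 × 10^6 parasites/mL. Each compound tested alone at 50 μg/mL in duplicate as a control for the combination experiments; DMSO below 1% final. After 72 h at 28 C, Alamar Blue added for 4 h; fluorescence read at ex 530 / em 590 nm. Growth expressed as percentage of untreated cultures.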

Leishmania major [5] = assay: Antileishmanial activity against Leishmania major MHOM/SU/73/5-ASKH assessed as growth at 50 ug/ml by Alamar blue assay; type: functional; procedure, shortened: as §2
[6] = Cytotoxicity against human MRC5 cells after 72 hrs by Alamar blue assay; type: cell-based; conditions: read-out: ED50
Leishmania mexicana [7] = assay: Antileishmanial activity against Leishmania mexicana MHOM/BZ/84/BEL46 assessed as growth by Alamar blue assay; type: functional; conditions: read-out: ED50 (the source's name)
Procedure, shortened: (§3)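 Promastigotes cultured in SDM-79, pH 7.3, with 15% heat-inactivated FCS at 28 C under 5% CO2, then seeded at 1 × 10^6 parasites/mL. DMSO dilutions in medium tested from 100 μg/mL downward, DMSO <1% final. After 72 h at 28 C, Alamar Blue added for 4 h; fluorescence at ex 530 / em 590 nm. Untreated cultures set as 100%. ED50 by linear interpolation; three independent experiments, each in duplicate.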

Leishmania major [8] = assay: Antileishmanial activity against Leishmania major MHOM/SU/73/5-ASKH assessed as growth by Alamar blue assay; type: functional; conditions: read-out: ED50 (the source's name); procedure, shortened: as §3
[9] = target: T2, Pteridine reductase 1 (Leishmania major) (UniProt Q01782); assay: Inhibition of Leishmania major PTR1 at 5 uM
T2 sequence (whole entry): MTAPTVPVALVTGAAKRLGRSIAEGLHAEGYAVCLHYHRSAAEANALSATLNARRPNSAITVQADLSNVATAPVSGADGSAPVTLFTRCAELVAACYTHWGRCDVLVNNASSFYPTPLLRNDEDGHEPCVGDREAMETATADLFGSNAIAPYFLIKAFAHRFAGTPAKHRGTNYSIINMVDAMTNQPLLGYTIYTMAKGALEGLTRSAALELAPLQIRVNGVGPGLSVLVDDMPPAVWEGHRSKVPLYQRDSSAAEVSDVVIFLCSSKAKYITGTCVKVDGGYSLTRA
Procedure, shortened: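 Compounds dissolved in DMSO and screened at a single 5 μM concentration; DMSO kept below 1%. Measurements run in triplicate.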

Leishmania major [10] = assay: Antileishmanial activity against Leishmania major MHOM/SU/73/5-ASKH assessed as growth at 50 ug/ml by Alamar blue assay in presence of pyrimethamine; 5-(4-chlorophenyl)-6-ethylpyrimidine-2,4-diamine DHFR inhibitor; values are per cent of control
Leishmania mexicana [11] = assay: Antileishmanial activity against Leishmania mexicana MHOM/BZ/84/BEL46 assessed as growth at 50 ug/ml by Alamar blue assay in presence of pyrimethamine; 5-(4-chlorophenyl)-6-ethylpyrimidine-2,4-diamine DHFR inhibitor; values are per cent of control
[12] = target: Bifunctional dihydrofolate reductase-thymidylate synthase (Leishmania major) (UniProt P07382); assay: Inhibition of Leishmania major DHFR at 1 mM; procedure, shortened: as §1
[13] = target: T1, Dihydrofolate reductase (Homo sapiens); assay: Inhibition of human DHFR at 50 uM; procedure, shortened: as §1
[14] = Cytotoxicity against human MRC5 cells at 100 ug/ml after 72 hrs by Alamar blue assay; type: cell-based; conditions: at 100 µg/mL, read-out: INH
[15] = Solubility of the compound at pH 7.4; type: physicochemical; conditions: buffer
[16] = Lipophilicity, log D of the compound in octanol buffer at pH 7.4; type: physicochemical

Row | Structure (SMILES) | inhibition [1] | inhibition [2] | inhibition [3] | growth, % of control at 50 µg/mL (Leishmania mexicana [4]) [%] | growth, % of control at 50 µg/mL (Leishmania major [5]) [%] | CC50 at 72 h [6] [µg/mL] | EC50 (Leishmania mexicana [7]) [µg/mL] | EC50 (Leishmania major [8]) [µg/mL] | inhibition [9] | growth, % of control at 50 µg/mL (Leishmania major [10]) [%] | growth, % of control at 50 µg/mL (Leishmania mexicana [11]) [%] | inhibition [12] | inhibition [13] | cytotoxicity at 72 h, 100 ug/ml [14] [%] | solubility [15] [µM] | logD [16]
1 | Nc1nc2ccc([N+](=O)[O-])cc2s1 | inactive | inactive |  |  |  |  |  |  |  |  |  |  |  |  |  | 
2 | O=C(CCCl)Nc1nnc(CCCl)s1 |  |  | inactive | 4.7 | 7.1 | 4.18 (≈ 16.4 µM) | 10.1 (≈ 39.7 µM) | 22.1 (≈ 87 µM) | inactive | 4.1 | 3.5 |  |  |  |  | 
3 | Nc1nc2ccc(OC(F)(F)F)cc2s1 [RILUZOLE] |  |  |  | 21.5 | 102 | 27.9 (≈ 119 µM) | 30.8 (≈ 132 µM) |  |  | 22.9 | 15.1 | inactive |  |  |  | 
4 | Nc1nnc(-c2cnccc2N)s1 |  |  | inactive | 112 | 106 |  |  |  | inactive | 38 | 15.6 |  | inactive | 10 | 1700 (≈ 328 µg/mL) | 1.44
